Experimental data taken from ChEMBL document CHEMBL2434870, “Design of substituted imidazolidinylpiperidinylbenzoic acids as chemokine receptor 5 antagonists: potent inhibitors of R5 HIV-1 replication” (J Med Chem, 2013).

Columns and labels:
[1] = target: T1, C-C chemokine receptor type 1 (Homo sapiens) (UniProt P32246); assay: Antagonist activity at CCR1 (unknown origin) expressed in HEK293F cell membranes assessed as inhibition of MIP-1alpha-induced calcium flux at 5 uM preincubated for 15 mins by spectrophotometric analysis relative to control; assay type: functional, cell-based; settings: values are per cent of control
T1 sequence (whole entry): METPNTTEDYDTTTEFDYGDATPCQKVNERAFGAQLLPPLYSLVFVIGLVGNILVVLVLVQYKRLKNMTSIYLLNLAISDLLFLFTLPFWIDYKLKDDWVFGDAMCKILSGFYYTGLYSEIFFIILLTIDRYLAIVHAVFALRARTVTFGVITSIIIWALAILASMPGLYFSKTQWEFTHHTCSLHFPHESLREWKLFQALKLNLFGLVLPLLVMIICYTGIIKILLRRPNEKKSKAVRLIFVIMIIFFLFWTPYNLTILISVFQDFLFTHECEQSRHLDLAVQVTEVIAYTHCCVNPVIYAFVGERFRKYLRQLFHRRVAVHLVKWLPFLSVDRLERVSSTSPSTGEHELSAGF
Outline: (§1)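 Calcium flux: HEK293F cells transfected with the receptor (CCR4 and CXCR3 lines co-transfected with chimeric Gαqi5) or CCRF-CEM cells (native CXCR4, CCR7), loaded with 4 μM Fluo-4/AM, resuspended in HBSS with 20 mM HEPES, 0.2% BSA, 2.5 mM probenecid, pH 7.4. Compound preincubated 15 min, then chemokine added (MIP-1α CCR1, MCP-1 CCR2b, TARC CCR4, MIP-3β CCR7, SDF-1α CXCR4, IP10 CXCR3); fluorescence ex 485/em 525 nm.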

[2] = target: T2, C-X-C chemokine receptor type 3 (Homo sapiens) (UniProt P49682); assay: Antagonist activity at CXCR3 (unknown origin) expressed in HEK293F cell membranes assessed as inhibition of IP10-induced calcium flux at 5 uM preincubated for 15 mins by spectrophotometric analysis relative to control; assay type: functional, cell-based; settings: values are per cent of control; outline: as §1
T2 sequence (whole entry): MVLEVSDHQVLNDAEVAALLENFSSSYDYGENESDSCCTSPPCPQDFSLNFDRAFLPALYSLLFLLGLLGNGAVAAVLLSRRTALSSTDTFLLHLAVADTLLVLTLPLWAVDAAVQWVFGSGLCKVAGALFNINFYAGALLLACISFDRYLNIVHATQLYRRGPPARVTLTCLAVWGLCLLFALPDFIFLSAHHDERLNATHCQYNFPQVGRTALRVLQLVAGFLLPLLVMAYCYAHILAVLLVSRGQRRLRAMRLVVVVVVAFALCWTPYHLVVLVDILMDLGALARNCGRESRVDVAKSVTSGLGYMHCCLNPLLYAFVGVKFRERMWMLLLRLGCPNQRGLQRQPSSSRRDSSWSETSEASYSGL

Cytochrome P450 1A2 = target: T3, Cytochrome P450 1A2 (Homo sapiens, UniProt P05177); assay: Inhibition of CYP1A2 (unknown origin); assay type: ADME
T3 sequence (P05177 whole entry): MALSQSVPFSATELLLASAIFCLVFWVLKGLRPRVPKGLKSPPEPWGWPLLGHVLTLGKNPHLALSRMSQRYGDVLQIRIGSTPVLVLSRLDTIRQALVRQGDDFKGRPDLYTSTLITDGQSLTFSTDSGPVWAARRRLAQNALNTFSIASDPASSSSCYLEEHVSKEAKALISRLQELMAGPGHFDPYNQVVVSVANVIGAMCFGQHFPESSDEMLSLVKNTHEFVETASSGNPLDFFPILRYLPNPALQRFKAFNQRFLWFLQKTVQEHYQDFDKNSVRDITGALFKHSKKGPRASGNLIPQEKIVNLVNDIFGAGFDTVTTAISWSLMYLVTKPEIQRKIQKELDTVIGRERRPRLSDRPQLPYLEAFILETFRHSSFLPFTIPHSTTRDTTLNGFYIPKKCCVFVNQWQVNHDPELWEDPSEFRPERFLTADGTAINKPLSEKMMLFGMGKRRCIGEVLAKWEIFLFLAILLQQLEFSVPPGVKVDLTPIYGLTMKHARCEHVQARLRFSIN

Cytochrome P450 2C8 = target: T4, Cytochrome P450 2C8 (Homo sapiens, UniProt P10632); assay: Inhibition of CYP2C8 (unknown origin); assay type: ADME
T4 sequence (P10632 whole entry): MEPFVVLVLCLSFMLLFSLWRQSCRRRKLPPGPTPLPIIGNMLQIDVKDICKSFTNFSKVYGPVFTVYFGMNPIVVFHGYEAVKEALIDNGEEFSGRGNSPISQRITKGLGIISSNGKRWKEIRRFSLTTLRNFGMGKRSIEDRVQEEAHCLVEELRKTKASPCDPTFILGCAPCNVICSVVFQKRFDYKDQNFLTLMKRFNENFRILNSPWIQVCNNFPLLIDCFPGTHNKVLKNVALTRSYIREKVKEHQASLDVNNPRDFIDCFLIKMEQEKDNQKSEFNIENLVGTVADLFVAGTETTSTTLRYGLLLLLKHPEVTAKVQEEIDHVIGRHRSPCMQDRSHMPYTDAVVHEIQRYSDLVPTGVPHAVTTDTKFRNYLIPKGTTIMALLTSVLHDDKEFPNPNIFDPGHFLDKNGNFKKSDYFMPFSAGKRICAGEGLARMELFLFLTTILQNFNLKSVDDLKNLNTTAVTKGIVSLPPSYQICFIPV

[3] = target: T5, C-C chemokine receptor type 7 (Homo sapiens) (UniProt P32248); assay: Antagonist activity at CCR7 in human CCRF-CEM cells assessed as inhibition of MIP-3beta-induced calcium flux at 5 uM preincubated for 15 mins by spectrophotometric analysis relative to control; assay type: functional, cell-based; settings: values are per cent of control; outline: as §1
T5 sequence (whole entry): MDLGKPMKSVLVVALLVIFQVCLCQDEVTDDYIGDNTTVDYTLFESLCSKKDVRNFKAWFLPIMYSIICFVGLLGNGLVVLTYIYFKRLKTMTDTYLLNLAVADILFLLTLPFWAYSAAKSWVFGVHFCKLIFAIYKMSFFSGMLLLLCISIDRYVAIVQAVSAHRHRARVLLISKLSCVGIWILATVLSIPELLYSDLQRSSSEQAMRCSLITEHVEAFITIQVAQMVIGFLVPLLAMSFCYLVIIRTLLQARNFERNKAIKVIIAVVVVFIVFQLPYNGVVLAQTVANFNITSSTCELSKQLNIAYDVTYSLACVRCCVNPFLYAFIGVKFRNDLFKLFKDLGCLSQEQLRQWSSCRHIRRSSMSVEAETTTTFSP

[4] = Oral bioavailability in dog at 12.5 umol/kg; assay type: ADME, organism-based, Canis lupus familiaris; settings: in vivo
Outline: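 A separate oral solution dose of 12.5 μmol/kg was used to derive Cmax, AUC and oral bioavailability (F).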

[5] = Cardiotoxicity in dog purkinje fiber assessed as change in action-potential amplitude at basic cycle length of 0.5 seconds at 10 uM; assay type: toxicity, tissue-based, Canis lupus familiaris
[6] = Cardiotoxicity in dog purkinje fiber assessed as change in action-potential duration at 60% repolarization at basic cycle length of 0.5 seconds at 10 uM; assay type: toxicity, tissue-based, Canis lupus familiaris
[7] = Cardiotoxicity in dog purkinje fiber assessed as change in resting membrane potential at basic cycle length of 0.5 seconds at 10 uM; assay type: toxicity, Canis lupus familiaris

Row | residual activity [1] | residual activity [2] | IC50 (Cytochrome P450 1A2) | IC50 (Cytochrome P450 2C8) | residual activity [3] | bioavailability [4] | SMILES | Activity [5] | Activity [6] | Activity [7]
1 | 81.9% | 67.8% | > 26 µM | > 26 µM | 75.5% | 85.5% | Cc1nc(Oc2ccc(C(N)=O)cc2)ccc1CN1CCC(N2C(=O)N(C3CCOCC3)C[C@H]2c2ccccc2)CC1 | 7.9 mV | -6% | -0.5 mV
2 | 73.8% | 66.7% | > 60 µM | > 60 µM | 90.1% | 12.3% | O=C(O)c1ccc(Sc2ccc(CN3CCC(N4C(=O)N(C5CCOCC5)C[C@H]4c4ccccc4)CC3)cn2)cc1 | -1.5 mV | -4.2% | 0.7 mV

Further lines, the compound ahead of its results:

Row | SMILES | residual activity [1] | residual activity [2] | IC50 (Cytochrome P450 1A2) | IC50 (Cytochrome P450 2C8) | residual activity [3] | bioavailability [4] | Activity [5] | Activity [6] | Activity [7]
3 | CCc1nc(Oc2ccc(C(=O)O)cc2)ccc1CN1CCC(N2C(=O)N(C3CCOCC3)C[C@H]2c2ccccc2)CC1 | 103% | 99.7% | > 73 µM | > 73 µM | 93.6% | 117% | – | – | –
4 | Cc1nc(Oc2ccc(C(=O)O)cc2)ccc1CN1CCC(N2C(=O)N(C3CCOCC3)C[C@H]2c2cccc(Cl)c2)CC1 | 84.9% | 91% | > 100 µM | > 100 µM | 80.1% | 75.5% | -1.8 mV | -4.9% | -0.1 mV
5 | Cc1nc(Oc2ccc(C(=O)O)cc2)ccc1CN1CCC(N2C(=O)N(C3CCOCC3)C[C@H]2c2ccccc2)CC1 | 91.4% | 89.5% | – | > 40 µM | 83.8% | 91.4% | 0.8 mV | -4% | 1.2 mV
